Assay results as given in ChEMBL document CHEMBL1152551, “Synthesis and pharmacological evaluation of novel 1- and 8-substituted-3-furfuryl xanthines as adenosine receptor antagonists” (Bioorg Med Chem, 2009).

Key:
[1] = biological target: T1, Adenosine receptor A1 (Rattus norvegicus) (UniProt P25099); assay: Displacement of [3H]DPCPX form adenosine A1 receptor in rat cortex membrane at 1 uM; format: cell membranes
T1 sequence (whole entry): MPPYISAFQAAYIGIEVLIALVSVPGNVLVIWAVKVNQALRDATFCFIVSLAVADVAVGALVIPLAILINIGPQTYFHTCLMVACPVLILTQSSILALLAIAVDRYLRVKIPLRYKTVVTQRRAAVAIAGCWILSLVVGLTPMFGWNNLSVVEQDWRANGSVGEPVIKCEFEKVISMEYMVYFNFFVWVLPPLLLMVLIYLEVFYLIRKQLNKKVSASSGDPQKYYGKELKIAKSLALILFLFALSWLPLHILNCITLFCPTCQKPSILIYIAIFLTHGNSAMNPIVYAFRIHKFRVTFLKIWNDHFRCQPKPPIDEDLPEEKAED
In short: (§1)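 Single concentration of 1 µM tested for displacement of specific radioligand binding, given as percentage displacement. Rat A1 in rat cortex membranes with [3H]DPCPX; human A2B in HEK-293 cells with [3H]DPCPX; human A2A in HeLa cells with [3H]ZM241385; human A3 in HeLa cells with [3H]NECA.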

[2] = biological target: T2, Adenosine receptor A2b (Homo sapiens) (UniProt P29275); assay: Displacement of [3H]DPCPX from human adenosine A2B receptor expressed in HEK293 cells at 1 uM; format: cell-based; in short: as §1
T2 sequence (whole entry): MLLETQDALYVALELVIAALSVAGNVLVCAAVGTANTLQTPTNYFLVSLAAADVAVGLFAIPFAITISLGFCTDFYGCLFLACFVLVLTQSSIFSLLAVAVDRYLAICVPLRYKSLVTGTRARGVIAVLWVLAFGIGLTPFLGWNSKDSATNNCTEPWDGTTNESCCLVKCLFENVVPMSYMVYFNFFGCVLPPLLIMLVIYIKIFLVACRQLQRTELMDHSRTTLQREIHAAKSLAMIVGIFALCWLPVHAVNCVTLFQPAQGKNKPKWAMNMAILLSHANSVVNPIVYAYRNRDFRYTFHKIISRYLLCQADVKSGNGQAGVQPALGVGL

Adenosine receptor A2a = Adenosine receptor A2a (Homo sapiens, UniProt P29274); assay: Displacement of [3H]ZM241385 from human adenosine A2A receptor expressed in HeLa cells at 1 uM by microplate beta scintillation counting; format: cell-based; in short: as §1
[3] = biological target: T3, Adenosine receptor A3 (Homo sapiens) (UniProt P0DMS8); assay: Displacement of [3H]NECA from human recombinant adenosine A3 receptor expressed in HeLa cells at 1 uM; format: cell-based; in short: as §1
T3 sequence (whole entry): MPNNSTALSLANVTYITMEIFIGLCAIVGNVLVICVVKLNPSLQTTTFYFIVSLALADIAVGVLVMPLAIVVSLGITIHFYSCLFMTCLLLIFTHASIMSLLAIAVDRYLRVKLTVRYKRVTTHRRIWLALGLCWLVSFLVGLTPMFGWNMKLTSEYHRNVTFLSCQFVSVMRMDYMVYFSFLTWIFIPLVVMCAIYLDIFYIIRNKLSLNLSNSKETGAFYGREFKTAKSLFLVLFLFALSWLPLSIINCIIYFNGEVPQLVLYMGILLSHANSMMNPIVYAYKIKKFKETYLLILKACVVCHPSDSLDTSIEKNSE

Sequence of Adenosine receptor A2a (P29274 whole entry): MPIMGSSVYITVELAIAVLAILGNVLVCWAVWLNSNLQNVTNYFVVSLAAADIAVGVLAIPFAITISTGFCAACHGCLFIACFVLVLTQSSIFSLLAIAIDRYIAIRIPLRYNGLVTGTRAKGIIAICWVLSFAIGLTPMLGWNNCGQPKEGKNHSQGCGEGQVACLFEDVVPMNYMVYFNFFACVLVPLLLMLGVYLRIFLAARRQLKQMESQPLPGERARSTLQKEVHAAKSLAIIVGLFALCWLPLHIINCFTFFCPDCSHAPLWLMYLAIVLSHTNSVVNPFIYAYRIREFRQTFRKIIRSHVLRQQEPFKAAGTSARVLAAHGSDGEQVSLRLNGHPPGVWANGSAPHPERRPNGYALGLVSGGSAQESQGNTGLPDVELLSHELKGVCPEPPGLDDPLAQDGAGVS

Activity [1]: 2%
Activity [2]: 20%
Activity (Adenosine receptor A2a): 1%
Activity [3]: 1%
SMILES: CCS(=O)(=O)CCn1c(=O)c2[nH]c(Cc3ccccc3)nc2n(Cc2ccco2)c1=O
